Measurements as given in ChEMBL document CHEMBL3352156, “Endoplasmic reticulum stress suppressive compounds from the edible mushroom Mycoleptodonoides aitchisonii” (J Nat Prod, 2014).
Activity calls are given as the source filed them. The calls are words filed in the database; no cut-off is given here.

Tests used:
N2a [1] = assay: Protection against tunicamycin-induced ER-stress-dependent mouse Neuro2a cell death assessed as cell viability after 24 hrs by MTT assay; type: functional, cell-based
Outline: (§1)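 Neuro2a cells in D-MEM with 10% FBS, seeded at 2000 cells/well and grown 24 h. Pretreated 6 h with graded compound levels in serum-free D-MEM, then stressor added to final 0.5 μg/mL tunicamycin or 10 nM thapsigargin for 24 h. MTT 0.25 mg/mL for 2 h, stopped with SDS/DMF, A570. Viability as percent of untreated cells; TG mean ± SE, n = 10−12; Tukey–Kramer tests.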

N2a [2] = assay: Protection against thapsigargin-induced ER-stress-dependent mouse Neuro2a cell death assessed as cell viability at > 50 uM after 24 hrs by MTT assay; type: functional, cell-based; outline: as §1

Row | SMILES | Activity (N2a [1]) | Activity (N2a [2])
1 | CC1=C(C)C(C)(O)OC1=O (stereo unspecified) | inactive | Active
2 | OCC[C@H](O)CCc1ccccc1 | inactive | Active
3 | C[C@@H](O)[C@H]1COC(=O)[C@@H]1C | inactive | Active
4 | CC1=C(CO)C(C)(O)OC1=O (stereo unspecified) | inactive | Active
5 | CC(=O)[C@@H]1COC(=O)[C@H]1C | inactive | Active
6 | CC(=O)[C@@H]1COC(=O)[C@@H]1C | inactive | inactive
7 | OCC[C@H](O)[C@H](O)Cc1ccccc1 | inactive | Active
8 | CC1=C(C(C)O)C(O)OC1=O (stereo unspecified) | inactive | Active
